# HIV Env fusion: blocks HIV Env-driven cell-cell fusion; actives 1.1% (n = 360,000); inhibition, % at 12.3 µM; HeLa-JRFL Env/CEM21 cell fusion, luciferase;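 active = mean replicate inhibition score of at least 50 and every replicate individually at or above 50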
# SR-BI HDL uptake: blocks mouse SR-BI lipid uptake from DiI-HDL | AID 488896 | ldlA[mSR-BI] CHO cells, DiI-HDL uptake fluorescence, 3 h | inhibition, % at 12.5 µM | actives 0.96% (n = 320,000);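 active = mean replicate inhibition of at least 70% and a set share of replicates each scoring 70 or more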
# PglD DTNB: blocks C. jejuni PglD acetyltransferase activity | inhibition, % at 12.5 µM | AID 602405 | actives 0.098% (n = 360,000) | purified PglD enzyme, DTNB colorimetric CoA detection; in the data active = inhibition above about 16%, passing the limit was not always enough
# Rtt109 HAT inh: C. albicans Rtt109 histone acetyltransferase inhibition. inhibition, % at 34.9 µM. actives 0.16% (n = 330,000). purified Rtt109/Vps75, ThioGlo CoA-SH fluorescence, 4 h. Q5AAJ8. AID 540336;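 active = inhibition of at least 50% in every replicate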
# Target sequence (Q5AAJ8 whole entry, looked up): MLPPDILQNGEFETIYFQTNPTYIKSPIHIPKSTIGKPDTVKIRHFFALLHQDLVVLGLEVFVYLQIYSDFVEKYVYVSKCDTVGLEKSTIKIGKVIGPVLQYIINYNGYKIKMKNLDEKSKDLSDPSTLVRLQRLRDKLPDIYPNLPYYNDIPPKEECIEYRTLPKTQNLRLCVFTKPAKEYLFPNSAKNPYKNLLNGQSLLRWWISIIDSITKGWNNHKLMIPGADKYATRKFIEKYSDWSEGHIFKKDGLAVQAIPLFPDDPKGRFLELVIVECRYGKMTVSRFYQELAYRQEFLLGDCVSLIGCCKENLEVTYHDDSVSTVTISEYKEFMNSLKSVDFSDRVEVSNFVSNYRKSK
# N-glyco inh: blocks N-linked glycosylation in D54 reporter cells | D54 ERlucT glycosylation luciferase reporter, 24 h; percent of 100 nM tunicamycin response | reporter increase, % at 12.5 µM | actives 0.23% (n = 360,000);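 active = mean luciferase reporter signal, scaled so untreated is 0 and the glycosylation-blocking control 100, at or above a set limit in every replicate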;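 note: luciferase carries N-glycosylation sites so blocking glycosylation raises the light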
# SR-BI uptake up: SR-BI HDL lipid transfer activation | activation, % at 12.5 µM | CHO ldlA[mSR-BI] cells, DiI-HDL uptake fluorescence, 3 h; 100 = double the neutral-control signal | AID 504775 | actives 0.096% (n = 320,000);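 active = mean replicate activation of at least 60% and every replicate at or above 60%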
#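 Material: SR-BI-overexpressing, LDLR-lacking CHO cells; schedule: compound exposure 3 h, 37 °C; reagent: DiI-labelled HDL at 10 µg/mL final; technique: bottom-read fluorescence, 550/595 nm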
# Hits are given with their value; - = inactive; . = no result shown; [ ] = dose if it differs, or a comment. Sampled rows, rich in hits. Any-hit rate of the full collection: about 1.9%.
SMILES,HIV Env fusion,SR-BI HDL uptake,PglD DTNB,Rtt109 HAT inh,N-glyco inh,SR-BI uptake up
COc1ccccc1Nc1ncc(C(=O)Nc2ccc(OC)c(OC)c2)c2ccccc12,.,82.8,-,-,-,-
C[C@@H]1CN([C@@H](C)CO)C(=O)c2cc(C#C[C@@H](C)O)cnc2O[C@@H]1CN(C)C(=O)Cc1ccccn1,-,.,-,.,.,.
O=C(C[C@@H]1C[C@H]2c3cc(NC(=O)Nc4ccccc4)ccc3O[C@H]2[C@H](CO)O1)NCc1cccnc1,63[16.7 µM],.,-,.,.,.
Cc1cc(NC(=O)Nc2cc(C)nn2-c2ccccc2)n(-c2ccccc2)n1,.,84,-,.,-,-
O=C(C[C@H]1CC[C@H](NC(=O)c2ccccc2)[C@@H](CO)O1)NCc1ccc(Oc2ccccc2)cc1,-,.,-,.,.,.
CCN(CC)S(=O)(=O)c1ccc(NC(=O)c2ccc(CN3CCOCC3)cc2)cc1,63.8,-,-,-,-,-
Nc1nc(CN2CCN(Cc3ccccc3)CC2)nc(Nc2ccc3c(c2)OCCO3)n1,-,-,.,-,47,-
COc1ccc(/C=N/NC(=O)c2ccncc2)cc1OC,-,-,-,-,-,-
CCOC(=O)N/N=C/c1ccc(OCCSc2ccc(Cl)cc2)c(OCC)c1,-,74,-,-,-,-
CCc1cc(=O)oc2cc3occ(-c4ccc(OC)c(F)c4)c3cc12,-,76,-,-,-,-
C=CCNC(=O)c1nc2ccccc2s1,-,-,-,-,-,-
COc1ccc(NC(=O)N(C)C[C@@H]2OCCCC[C@@H](C)Oc3ccc(NS(=O)(=O)c4ccc(OC)cc4)cc3C(=O)N([C@@H](C)CO)C[C@H]2C)cc1,-,.,-,.,.,.
CNC(=O)C[C@@H]1CC[C@H]2[C@H](COc3ccc(NC(=O)c4ccccc4Cl)cc3C(=O)N2C)O1,-,.,-,.,.,.
Cc1cc(/C=N/NC(=O)c2cccc([N+](=O)[O-])c2)c(C)n1-c1ccccc1,-,79.7,.,-,-,-
CCC(C)(C)c1ccc(Oc2ccc(N)cc2)cc1,60,-,-,-,-,-
C[C@H]1CN([C@@H](C)CO)C(=O)Cc2cc(NC(=O)Cn3cnnn3)ccc2O[C@H]1CN(C)Cc1ccc(Oc2ccccc2)cc1,-,.,-,.,.,.
C[C@@H]1CN([C@@H](C)CO)C(=O)c2cc(NC(=O)c3ccccc3)ccc2O[C@@H](C)CCCCO[C@@H]1CN(C)S(=O)(=O)c1cn(C)cn1,-,.,-,.,.,.
CC(O)CNc1nc2ccccc2n1-c1ncnc2sc3c(c12)CCC3 (centres undefined),60,-,-,-,-,-
CN(Cc1ccccc1)C(=O)NC1CCCCC1,-,-,-,-,-,-
CCCC(=O)Nc1ccc2c(c1)OC[C@H](C)N(Cc1ccncc1)C[C@H](C)[C@H](OC)CN(C)C2=O,63[16.7 µM],.,-,.,.,.
Cc1cc(C)c2c(N)c(S(=O)(=O)c3ccccc3)sc2n1,-,-,-,-,-,-
Cc1c(-n2cc(C(=O)c3cc(Cl)ccc3O)cc(C#N)c2=O)c(=O)n(-c2ccccc2)n1C,.,-,-,-,-,-
CCC(C(=O)Nc1ccc(OC)c(Cl)c1)c1ccccc1 (centres undefined),.,-,.,-,-,-
CCOC(=O)c1cnc2c(cnn2C)c1NCc1ccc(OC)cc1,-,79,-,-,-,-
CC1(C(=O)NC2CCCCC2)CCC(=O)N1C1CCN(Cc2ccccc2)CC1 (centres undefined),-,.,-,.,-,.
SMILES,HIV Env fusion,SR-BI HDL uptake,PglD DTNB,Rtt109 HAT inh,N-glyco inh,SR-BI uptake up
Cc1ccc(S(=O)(=O)N2CCCCC2)cc1NC(=O)CCNC(=O)c1ccc([N+](=O)[O-])cc1,59,-,-,-,-,-
CCC(=O)Nc1cc(OC)cc(OC)c1,-,-,-,-,-,-
CC(c1nc2ccccc2c(=O)[nH]1)N(C)CCOc1ccc(Cl)cc1 (centres undefined),97.4,-,-,-,-,-
OCCN=c1cc(-c2ccccc2)oc2ccc(Cl)cc12,.,-,-,-,50.0,-
Nc1ccn([C@@H]2O[C@H](C(=O)NCc3ccc4c(c3)OCO4)[C@@H](O)[C@H]2O)c(=O)n1,77.4,.,-,.,-,.
O=c1c2ccccc2nc(COc2ccccc2)n1/N=C/c1cc([N+](=O)[O-])ccc1O,-,130,-,-,-,-
COc1cc2c(cc1NC(=O)c1cccc(Br)c1)CCCC2,.,73,-,-,-,-
COC(=O)c1ccccc1-c1ccc(C(c2c(C)[nH][nH]c2=O)c2c(C)[nH][nH]c2=O)o1,-,-,.,-,29,-
